Source: ChEMBL document CHEMBL3774376, “Synthesis, and anticonvulsant activity of new amides derived from 3-methyl- or 3-ethyl-3-methyl-2,5-dioxo-pyrrolidin-1-yl-acetic acids” (Bioorg Med Chem, 2016)
Activity calls are given as the source filed them. The calls are words filed in the database; no cut-off is given here.

Experiments:
Mus musculus [1] = experiment: Neurotoxicity in CD1 albino mouse assessed as acute motor impairment at 300 mg/kg, ip after 4 hrs by rotarod test; type: toxicity, organism-based; conditions: in vivo
How it was run: (§1)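 Male CD-1 mice given 30, 100 or 300 mg/kg ip in 0.5% methylcellulose, tested at 0.5 and 4 h. Motor impairment was scored as failure to keep balance for at least 1 min on a rod rotating at 10 rpm. Minimum dose causing impairment reported.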

Mus musculus [2] = experiment: Antinociceptive activity in CD1 albino mouse assessed as reduction of formalin-induced licking response in neurogenic phase at 87.36 mg/kg, ip preincubated for 1 hr measured after 5 mins; type: functional, organism-based
Mus musculus [3] = experiment: Neurotoxicity in CD1 albino mouse assessed as acute motor impairment at 300 mg/kg, ip measured after 0.5 hrs by rotarod test; type: toxicity, organism-based; conditions: in vivo; how it was run: as §1
Mus musculus [4] = species on record: Mus musculus; experiment: Protection index, ratio of TD50 for CD1 albino mouse to ED50 for protection against maximal electroshock-induced seizures in CD1 albino mouse
How it was run: (§2)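 Quantitation in male CD-1 mice dosed ip at the previously estimated time of peak effect. Seizures were induced by MES or by sc pentylenetetrazole 85 mg/kg; rotarod at 10 rpm assessed motor impairment. Groups of six, at least three doses giving 10-90% effect.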

Mus musculus [5] = experiment: Anticonvulsant activity in ip dosed CD1 albino mouse assessed as time to peak effect; type: functional; how it was run: as §2
Mus musculus [6] = experiment: Antinociceptive activity in CD1 albino mouse assessed as reduction of formalin-induced licking response in inflammatory phase at 87.36 mg/kg, ip preincubated for 1 hr measured after 15 to 20 mins; type: functional; design: scale not given: the % may be the effect or the level left
Mus musculus [7] = experiment: Anticonvulsant activity in CD1 mouse assessed as protection against 32 mA-current- for 3 secs induced seizure at 100 mg/kg, ip after 1 hrs by 6Hz psychomotor seizure test; type: functional
How it was run: (§3)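 Male CD-1 mice given 100 mg/kg ip in 0.5% methylcellulose, four per time point. Corneal stimulation at 32 mA, 0.2 ms monopolar rectangular pulses at 6 Hz for 3 s, from a constant-current device. A mouse was protected if it resumed normal exploratory behavior within 10 s. Reported as number protected over number tested.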

Mus musculus [8] = experiment: Anticonvulsant activity in ip dosed CD1 albino mouse assessed as protection against maximal electroshock-induced seizures; type: functional
Mus musculus [9] = experiment: Antinociceptive activity in CD1 albino mouse assessed as reduction of formalin-induced licking response in inflammatory phase at 87.36 mg/kg, ip preincubated for 1 hr measured after 25 to 30 mins; type: functional; design: scale not given: the % may be the effect or the level left
Mus musculus [10] = experiment: Anticonvulsant activity in CD1 albino mouse assessed as protection against subcutaneous pentylenetetrazole-induced seizures at 300 mg/kg, ip after 4 hrs; type: functional, organism-based
How it was run: (§4)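 Male CD-1 mice (16-26 g), compounds ip in 0.5% methylcellulose/water at 30, 100 or 300 mg/kg, 3-4 per group. At 0.5 or 4 h, pentylenetetrazole 85 mg/kg was injected sc. Protection was absence of clonic convulsions (at least 5 s) over a 30 min observation. Minimum active dose recorded.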

Mus musculus [11] = experiment: Anticonvulsant activity in CD1 albino mouse assessed as protection against subcutaneous pentylenetetrazole-induced seizures at 300 mg/kg, ip after 0.5 hrs; type: functional, organism-based; how it was run: as §4
Mus musculus [12] = experiment: Anticonvulsant activity in CD1 albino mouse assessed as protection against maximal electroshock-induced seizures at 100 to 300 mg/kg, ip after 4 hrs; type: functional; conditions: read-out: MED
Mus musculus [13] = experiment: Local anesthetic activity in CD1 albino mouse assessed prolongation of time reaction at 2 % concentration after 20 secs by tail immersion test relative to vehicle control; type: functional
How it was run: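 Compound at 1 or 2% in 0.5% methylcellulose, injected sc (0.2 ml) about 1 cm from the tail root of male CD-1 mice. After 15 min, the distal 3 cm of the tail was immersed in 50 ± 0.5 °C water and withdrawal time measured, cut off at 20 s. n=8; mean ± SEM; % prolongation relative to vehicle.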

[14] = Neurotoxicity in ip dosed CD1 albino mouse assessed as acute motor impairment by rotarod test; type: toxicity, organism-based; conditions: in vivo; how it was run: as §2
Mus musculus [15] = experiment: Anticonvulsant activity in CD1 albino mouse assessed as protection against maximal electroshock-induced seizures at 100 to 300 mg/kg, ip after 0.5 hrs; type: functional; conditions: read-out: MED
Mus musculus [16] = experiment: Anticonvulsant activity in CD1 mouse assessed as protection against 32 mA-current- for 3 secs induced seizure at 100 mg/kg, ip after 0.5 hrs by 6Hz psychomotor seizure test; type: functional; how it was run: as §3
Rattus norvegicus = species on record: Rattus norvegicus; experiment: Displacement of [3H]BTX from voltage-sensitive Na+ channel site 2 in rat cerebral cortex synaptoneurosomes at 100 uM after 60 mins by liquid scintillation spectroscopic analysis; type: tissue-based
How it was run: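 Cerebral cortex synaptoneurosomes from rat, tested at 100 µM for inhibition of specific [3H]BTX binding to the voltage-sensitive Na+ channel site 2. Reported as % inhibition of control specific binding; run commercially.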

Mus musculus [17] = experiment: Antinociceptive activity in CD1 albino mouse assessed as reduction of formalin-induced licking response in inflammatory phase at 69.05 mg/kg, ip preincubated for 30 mins measured after 15 to 20 mins; type: functional; design: scale not given: the % may be the effect or the level left
Mus musculus [18] = experiment: Anticonvulsant activity in CD1 albino mouse assessed as protection against subcutaneous pentylenetetrazole-induced seizures at 100 to 300 mg/kg, ip after 0.5 hrs; type: functional; conditions: CD1, 0.5 h, read-out: MED; how it was run: as §4
Mus musculus [19] = experiment: Anticonvulsant activity in CD1 mouse assessed as protection against 32 mA-current- for 3 secs induced seizure at 100 mg/kg, ip after 2 hrs by 6Hz psychomotor seizure test; type: functional, organism-based; how it was run: as §3
Mus musculus [20] = experiment: Anticonvulsant activity in CD1 mouse assessed as protection against 32 mA-current- for 3 secs induced seizure at 100 mg/kg, ip after 0.25 hrs by 6Hz psychomotor seizure test; type: functional; how it was run: as §3
Mus musculus [21] = experiment: Anticonvulsant activity in ip dosed CD1 albino mouse assessed as protection against subcutaneous pentylenetetrazole-induced seizures; type: functional; how it was run: as §2
Mus musculus [22] = experiment: Antinociceptive activity in CD1 albino mouse assessed as reduction of formalin-induced licking response in neurogenic phase at 69.05 mg/kg, ip preincubated for 30 mins measured after 25 to 30 mins; type: functional; design: scale not given: the % may be the effect or the level left
Mus musculus [23] = experiment: Anticonvulsant activity in CD1 albino mouse assessed as protection against maximal electroshock-induced seizures at 300 mg/kg, ip after 4 hrs; type: functional, organism-based
Mus musculus [24] = experiment: Antinociceptive activity in CD1 albino mouse assessed as reduction of formalin-induced licking response in neurogenic phase at 69.05 mg/kg, ip preincubated for 30 mins measured after 5 mins; type: functional, organism-based
Mus musculus [25] = experiment: Neurotoxicity in CD1 albino mouse assessed as acute motor impairment at 100 to 300 mg/kg, ip after 0.5 hrs by rotarod test; type: toxicity, organism-based; conditions: in vivo; how it was run: as §1
Mus musculus [26] = experiment: Protection index, ratio of TD50 for CD1 albino mouse to ED50 for protection against subcutaneous pentylenetetrazole-induced seizures in CD1 albino mouse; how it was run: as §2
Mus musculus [27] = experiment: Anticonvulsant activity in CD1 albino mouse assessed as protection against subcutaneous pentylenetetrazole-induced seizures at 100 to 300 mg/kg, ip after 4 hrs; type: functional; conditions: CD1, 4 h, read-out: MED; how it was run: as §4
Mus musculus [28] = experiment: Antinociceptive activity in CD1 albino mouse assessed as reduction of formalin-induced licking response in inflammatory phase at 75.60 mg/kg, ip preincubated for 4 hrs measured after 25 to 30 mins; type: functional; design: scale not given: the % may be the effect or the level left
Mus musculus [29] = experiment: Antinociceptive activity in CD1 albino mouse assessed as reduction of formalin-induced licking response in neurogenic phase at 75.60 mg/kg, ip preincubated for 4 hrs measured after 5 mins; type: functional; design: scale not given: the % may be the effect or the level left
Mus musculus [30] = experiment: Antinociceptive activity in CD1 albino mouse assessed as reduction of formalin-induced licking response in inflammatory phase at 75.60 mg/kg, ip preincubated for 4 hrs measured after 20 to 25 mins; type: functional; design: scale not given: the % may be the effect or the level left
Mus musculus [31] = experiment: Antinociceptive activity in CD1 albino mouse assessed as reduction of formalin-induced licking response in inflammatory phase at 75.60 mg/kg, ip preincubated for 4 hrs measured after 15 to 20 mins; type: functional; design: scale not given: the % may be the effect or the level left

Row | SMILES | Activity (Mus musculus [1]) | Activity (Mus musculus [3]) | Ratio TD50/ED50 (Mus musculus [4]) | Time (Mus musculus [5]) | ED50 (Mus musculus [8]) | Activity (Mus musculus [10]) | minimal effective dose (Mus musculus [12]) | Activity (Mus musculus [13]) | TD50 [14] | minimal effective dose (Mus musculus [15]) | Activity (Mus musculus [16]) | inhibition (Rattus norvegicus) | minimal effective dose (Mus musculus [18]) | ED50 (Mus musculus [21]) | Ratio TD50/ED50 (Mus musculus [26]) | further results
1 | CC1CC(=O)N(CC(=O)N2CCN(c3ccc(F)cc3)CC2)C1=O (stereo not given) | Non-toxic | Non-toxic | >3.43 | 1 h | 87.4 mg/kg | inactive | 100 mg/kg | 12% | > 300 mg/kg | 300 mg/kg | 75% | 36.6% | – | – | – | Activity (Mus musculus [2]): inactive; Activity (Mus musculus [6]): 95%; Activity (Mus musculus [7]): 75%; Activity (Mus musculus [9]): 98%; Activity (Mus musculus [11]): inactive
2 | CCC1(C)CC(=O)N(CC(=O)N2CCN(c3ccc(F)cc3)CC2)C1=O (stereo not given) | Non-toxic | – | 2.76 | 0.5 h | 69 mg/kg | inactive | – | 61% | 191 mg/kg | 100 mg/kg | 75% | 32.5% | 100 mg/kg | 130 mg/kg | 1.47 | Activity (Mus musculus [17]): 93%; Activity (Mus musculus [19]): inactive; Activity (Mus musculus [20]): 75%; Activity (Mus musculus [22]): 92%; Activity (Mus musculus [23]): inactive; Activity (Mus musculus [24]): inactive; MTC (Mus musculus [25]): 300 mg/kg
3 | CC1CC(=O)N(CC(=O)N2CCN(c3ccc(Cl)c(Cl)c3)CC2)C1=O (stereo not given) | Non-toxic | Non-toxic | 3.48 | 1 h | 75.6 mg/kg | – | 100 mg/kg | 14% | 263 mg/kg | 300 mg/kg | – | 33.4% | 100 mg/kg | 54.1 mg/kg | 4.86 | minimal effective dose (Mus musculus [27]): 100 mg/kg; Activity (Mus musculus [28]): 95%; Activity (Mus musculus [29]): 61%; Activity (Mus musculus [30]): 95%; Activity (Mus musculus [31]): 100%
